The source of these data is ChEMBL document CHEMBL1156744, “Anti-tumoral activity of imidazoquines, a new class of antimalarials derived from primaquine” (Bioorg Med Chem Lett, 2009).

Molecules are shown by their SMILES.

Holding throughout (format): functional, cell-based
For assay [1], the system named is Caco-2. The experiment in a line: Antitumor activity against human Caco-2 cells after 48 hours hrs by SRB assay. The conditions noted are these: Caco-2, 48 h. A digest of the protocol: (§1)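 Seeded cells were exposed to each compound across a broad concentration range for 48 h. Growth was read by sulforhodamine B staining, compared against untreated control. Values are mean ± SEM, n = 3–6.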

The subject of assay [2] is MCF7. The experiment in a line: Antitumor activity against human MCF7 cells after 48 hours hrs by SRB assay. The conditions noted are these: MCF7, 48 h. A digest of the protocol:
as §1

The test system of assay [3] is HT-29. Briefly: Antitumor activity against human HT-29 cells after 48 hours hrs by SRB assay. The conditions noted are these: HT-29, 48 h. A digest of the protocol:
as §1
In general terms: In SRB staining, fixed cells bind dye roughly in proportion to their protein.

Turning to `COc1cc(NC(C)CCCNC(C)=O)c2ncccc2c1` (stereo unspecified), the half-maximal inhibitory concentration (IC50) (usually the concentration needed to halve the response being measured) is 46 µM in assay [1], 57.3 µM in assay [2] and more than 100 µM in assay [3].

For the compound `COc1cc(N)c2ncccc2c1`, the concentration for half-maximal inhibition (IC50) in assay [1] is more than 100 µM; in assay [2], 86.5 µM; in assay [3] it was more than 100 µM.

As to `COc1cc(NC(C)CCCN2C(=O)[C@H](C)NC2(C)C)c2ncccc2c1` (stereo partly specified), the IC50 is 71 µM in assay [1], 42.3 µM in assay [2] and more than 100 µM in assay [3].

For `COc1cc(NC(C)CCCN2C(=O)CN(C(=O)[C@H](C)N)C2(C)C)c2ncccc2c1` (stereo partly specified), the 50% inhibitory concentration (IC50) was more than 100 µM in assay [1], 20 µM in assay [2] and 46.3 µM in assay [3].

`COc1cc(NC(C)CCCNC(=O)CNC(=O)[C@H](C)N)c2ncccc2c1` (stereo partly specified): the IC50 in assay [1] was more than 100 µM; in assay [2], 21.3 µM; in assay [3], 92.3 µM.

Turning to `COc1cc(NC(C)CCCNC(=O)C2CCCN2C(=O)[C@@H](C)N)c2ncccc2c1` (stereo partly specified), the half-maximal inhibitory concentration (IC50) in assay [1] is 64 µM; in assay [2], 15 µM; in assay [3], more than 100 µM.

For `COc1cc(NC(C)CCCNC(=O)CN2C(=O)[C@H](C)NC23CCCCC3)c2ncccc2c1` (stereo partly specified), the IC50 in assay [1] is 74.7 µM; in assay [2], 27 µM; in assay [3], more than 100 µM.

With `COc1cc(NC(C)CCCNC(=O)CN2C(=O)[C@H](C)NC2(C)C)c2ncccc2c1` (stereo partly specified), the figures for the IC50 in assay [1], in assay [2] and in assay [3] were 58 µM, 38.3 µM and more than 100 µM, respectively.

As for `FC(F)(F)c1ccc2c(Cl)ccnc2c1`, the IC50 in assay [1] is 52.3 µM; in assay [2], 63 µM; in assay [3], more than 100 µM.

In the case of `COc1cc(NC(C)CCCN2C(=O)CN(C(C)=O)C2(C)C)c2ncccc2c1` (stereo unspecified), the half-inhibitory concentration (IC50) was 60 µM in assay [1], more than 100 µM in assay [2] and more than 100 µM in assay [3].

On to `O=C(O)c1cc2ccccc2nc1Cl`, for which the IC50 in assay [1] is 81 µM; in assay [2], more than 100 µM; in assay [3], more than 100 µM.

On to `COc1cc(NC(C)CCCN)c2ncccc2c1` (stereo unspecified) [PRIMAQUINE], for which the concentration for half-maximal inhibition (IC50) stood at 48 µM in assay [1], 6.9 µM in assay [2] and 69.7 µM in assay [3].
